Screens: PubChem, several laboratories
Most compounds without a hit are left out; they make up all but 4.9% or so of the library.
STAT1 inh: inhibitors of IFN-gamma induced STAT1 signaling; NIH 3T3 STAT1-luciferase reporter, luminescence; inhibition, % at 5.5 µM; 200,000 compounds, 0.35% hits; AID 920;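 active = inhibition above a set limit, the mean inhibition across all tested compounds plus 3 SD, cut at about 34% in these data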;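 also: 0% = IFN-gamma with DMSO and 100% = IFN-gamma with 300 µM nifuroxazide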
STAT3 act: increases IL-6 driven STAT3 reporter signal; 190,000 compounds, 0.91% hits; activation (% of control), % at 5.6 µM; U3A cells, IL-6 STAT3-luciferase reporter, luminescence; 100% = signal with IL-6 EC80 alone;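 active = activation above the screen-wide mean of compound activation plus 3 SD, cut at about 130% in these data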;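 also: 0% = background luminescence of wells with medium and substrate only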
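Material: human STAT1-deficient U3A cells with stable STAT3-luciferase reporter / Probe or stimulus: IL-6 stimulus at 33 ng/mL final / Schedule: 1 h compound pre-exposure, 6 h IL-6 stimulation, 37 °C / Technique: luminescence / Read-out basis: percent of IL-6-only median luminescence / Control set: IL-6-only high control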
STAT3 inh: inhibitors of IL-6 induced STAT3 signaling | U3A cells, IL-6 STAT3-luciferase reporter, luminescence; host cell line lacks STAT1 | inhibition, % at 5.5 µM | 190,000 compounds, 0.89% hits;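 active = inhibition above the mean inhibition across all screened compounds plus 3 SD, cut at about 44% in these data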;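 also: 0% = DMSO only wells and 100% = 100 µM nifuroxazide control wells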
NF-kB expr up: NF-kB expression increase, human neuronal cells; NF-kB reporter expression; hits give high values; fold change at 12.5 µM; 190,000 compounds, 1.6% hits; in the data active = fold change above about 3.3
STAT1 act: increases IFN-gamma driven STAT1 reporter signal | 200,000 compounds, 2.6% hits | NIH 3T3 STAT1-luciferase reporter, luminescence; 100% = IFN-gamma alone, no compound | activation (% of control), % at 5.5 µM;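 active = activation above the screen-wide mean activation plus 3 SD, cut at about 130% in these data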;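 also: raw ratio to IFN-gamma control signal so 100% means no change and 0% no light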
APP 5'UTR act: activates APP 5'UTR luciferase reporter; 190,000 compounds, 1% hits; SH-SY5Y APP 5'UTR luciferase reporter, luminescence; zero percent = DMSO vehicle wells; activation, % at 2 µM;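 active = activation above a set limit, based on mean plus 3 SD of controls, cut at about 140% in these data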
STAT1 activ conf: STAT1 activation, confirmation assay. activation (% of control), % at 5.7 µM. NIH 3T3 STAT1-luciferase reporter, IFN-gamma potentiation, luminescence; 100% = IFN-gamma EC80 alone, no compound. 1,200 compounds, 97% hits. shares compounds with STAT1 act;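 active = activation above a set limit carried over from the earlier primary STAT1 screen, cut at about 140% in these data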;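 also: simple ratio to median IFN-gamma plus DMSO wells so 0% means no light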
NFkB act: activates NF-kappaB, counter-screen to STAT1 activators. shares compounds with STAT1 act. 1,200 compounds, 43% hits. HEK293T NF-kB luciferase reporter, TNF-alpha stimulated, luminescence; 100% = TNF-alpha with vehicle only. activation (% of control), % at 5.7 µM;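 active = activation above the mean of solvent-only control wells plus 3 SD, set per campaign, cut at about 130% in these data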;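 also: TNF-alpha given at a submaximal dose yielding about 80% of full reporter signal; values are well signal over median control so 100% means no change and 0% no light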
STAT3 act 2: activates human STAT3, counter-screen to STAT1 activators | shares compounds with STAT1 act | U3A cells STAT3-luciferase reporter, IL-6, luminescence; cells lack STAT1; 100 = IL-6 alone, no compound effect | activation (% of control), % at 5.7 µM | 1,200 compounds, 46% hits | AID 1316;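 active = activation above the solvent-only control well mean plus 3 SD, set per plate batch, cut at about 110% in these data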;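 also: 0% = no luminescence and 100% = median IL-6 plus DMSO wells; higher means more STAT3 reporter activation so hits are non-selective activators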
Active calls of the source: *; x = no result shown.

SMILES	STAT1 inh	STAT3 act	STAT3 inh	NF-kB expr up	STAT1 act	APP 5'UTR act	STAT1 activ conf	NFkB act	STAT3 act 2
CCOc1ccc(Cc2n[nH]c(=S)n2Cc2ccccc2)cc1	3	97	7	1.1	95	-10	x	x	x
CC(=O)Nc1c(C(=O)N2CCOCC2)sc2nc3c(cc12)COC(C)(C)C3	-1	104	-3	1.1	101	5	x	x	x
CCSc1nnc(-c2ccc(OC)cc2)o1	-31	82	24	2.4	128	87	x	x	x
CNC(=O)c1sc2nc(-c3ccc(OC)cc3)cn2c1C	-71	106	-3	4.8*	164*	146*	188*	135*	105
c1ccc(-c2nc3ccccc3s2)nc1	-64	83	24	4.7*	158*	123	200*	121	102
Cc1ccc2nc(NC(=O)c3ccc(Cl)s3)sc2c1	-58	90	20	5.3*	152*	64	249*	138*	110
COc1ccc(C(C(=O)NCC2CCCO2)N(C(=O)CNC(=O)c2cccs2)c2ccccc2C)cc1OC (centres undefined)	5	98	5	1.3	96	12	x	x	x
CC1(C)C2CC=C(/C=N/NC(=S)Nc3cccnc3)C1C2 (centres undefined)	-4	107	-6	1.1	103	18	x	x	x
Cc1cc(=O)[nH]c(SCC(=O)Nc2ccc(F)c([N+](=O)[O-])c2)n1	1	98	2	1.2	99	-16	x	x	x
CCc1cccc(CC)c1NC(=S)NCC(c1cccnc1)N1CCOCC1 (centres undefined)	-5	99	3	0.98	105	-20	x	x	x
COc1ccc(N2CCN(C(=O)c3cccnc3SCc3cccc(Br)c3)CC2)cc1	6	96	7	1.1	93	14	x	x	x
O=C(Nc1nc2ccccc2s1)c1ccc(N2CCCCC2)c([N+](=O)[O-])c1	-72	74	30	2.5	166*	116	197*	118	100
COC(OC)c1ccc(C#N)c(=O)[nH]1	11	100	2	1.2	89	-46	x	x	x
Cc1oc(-c2ccc(-c3ccccc3)cc2)nc1CN1CCN(CC(=O)N(C)C)CC1	-62	129	-29	2	155*	90	191*	130	128*
Cc1ccc(Nc2n[nH]c(C)c2[N+](=O)[O-])cc1C	-100	110	-12	7.7*	191*	210*	239*	147*	117*
O=C1C(C=NCc2ccncc2)=C(O)c2ccccc21	-5	108	-4	1.1	105	17	x	x	x
C=CCNC(=O)c1cc2c(C(F)(F)F)nn(C)c2s1	3	94	13	1.1	97	-6	x	x	x
Cc1ccc(/C(N)=N/OC(=O)c2ccc(C)cc2Cl)cc1	-72	67	41	1.6	164*	162*	207*	97	81
Cc1ccc(/C=C/C(=O)N2CCc3ccccc32)o1	-92	91	13	8.2*	180*	168*	224*	138*	109
CCc1ccc(NC(=O)c2ccc3ncsc3c2)cc1	-70	110	-11	6.4*	162*	152*	203*	138*	105
CC(OC(=O)CCc1nc2ccccc2c(=O)[nH]1)C(=O)NC1CCCC1 (centres undefined)	15	98	-2	1.2	86	5	x	x	x
Cc1ccc(OCCNc2cc(N3CCN(CCO)CC3)ccc2[N+](=O)[O-])cc1C	-2	109	-5	0.54	102	5	x	x	x
COc1ccccc1-c1nnc(SC)n1C	2	95	7	1.2	97	1	x	x	x
CCCC(=O)Nc1ccc(Oc2ccc(NC(=O)CCC)cc2)cc1	-5	102	0	1.1	100	2	x	x	x
Cc1ccc2nc(NC(=O)c3ccc(OCC4CCCO4)cc3)sc2c1 (centres undefined)	-62	96	4	1.3	158*	37	148*	116	91
SMILES	STAT1 inh	STAT3 act	STAT3 inh	NF-kB expr up	STAT1 act	APP 5'UTR act	STAT1 activ conf	NFkB act	STAT3 act 2
Cc1nc(NC(=O)c2csc3ccccc23)sc1C	-83	96	10	7.5*	176*	151*	256*	137*	111*
CCC(C)/C(C)=N/NC(=O)c1ccccc1OCCOc1ccccc1 (centres undefined)	1	108	-3	1.1	97	17	x	x	x
CCOC(=O)c1nn(-c2ccc(F)cc2)cc1O	0	107	1	1.4	98	8	x	x	x
COc1ccccc1NC(=O)CNc1ccc(F)c(Cl)c1	-1	105	-6	1.1	101	5	x	x	x
C=CCc1cccc2cc(C(=O)NCc3cccnc3)c(=O)oc12	6	102	2	1	96	-1	x	x	x
CCCCNC(=O)c1ccccc1NC(=O)CCC	-2	104	-3	1.1	102	5	x	x	x
CNC(=O)c1c(Br)cnn1-c1ccc(C)cc1	-60	97	8	2.9	152*	130	180*	131	116*
CCOC(=O)c1sc2nc(NC(=O)C(C)(C)C)sc2c1C	-63	97	9	0.9	157*	126	202*	134*	102
Cc1ccc(NC(=O)c2c(C)nc3ccccn23)cc1C	-59	92	12	3.8*	154*	168*	191*	139*	97
O=C(Nc1nc(-c2nc3ccccc3s2)cs1)C1CC1	-65	95	6	5.7*	162*	238*	227*	128	117*
CC1CC1C(=O)Nc1ccc(-c2ccccc2)cc1 (centres undefined)	-62	94	5	3.3*	155*	121	162*	127	97
O=C(Nc1ccn(Cc2ccc(Cl)cc2)n1)c1ccccc1	-60	110	-7	2.5	151*	47	152*	122	112*
N#C/C(=C/c1ccc(N2CCOCC2)o1)C(=O)Nc1ccccc1	-64	96	10	4.4*	160*	162*	195*	130	98
O=C(Cc1ccccc1F)Nc1ccc(SC(F)F)cc1	-70	110	-8	5.3*	162*	153*	169*	128	127*
COc1ccc(NC(=O)C23CCC(C)(C(=O)C2)C3(C)C)cc1 (centres undefined)	1	104	-1	1.1	99	-5	x	x	x
Cc1ccc(/C(N)=N/OC(=O)c2ccc(F)cc2)cc1	-65	95	14	7.9*	153*	46	173*	135*	106
